Where a chain is given by its changes, count along the chain named.
Legend:
Conditions in all cases: stereoisomer not certain
[1] = system: T1, OR5BC C141R
T1 sequence (whole entry): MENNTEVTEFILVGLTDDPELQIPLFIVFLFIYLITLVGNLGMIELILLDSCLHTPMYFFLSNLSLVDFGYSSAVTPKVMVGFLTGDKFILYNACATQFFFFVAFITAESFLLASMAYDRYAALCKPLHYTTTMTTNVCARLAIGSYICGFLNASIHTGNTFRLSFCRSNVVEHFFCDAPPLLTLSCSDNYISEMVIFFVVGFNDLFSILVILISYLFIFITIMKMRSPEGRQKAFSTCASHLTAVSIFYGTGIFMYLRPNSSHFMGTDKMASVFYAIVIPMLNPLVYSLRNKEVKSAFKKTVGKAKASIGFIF
How it was run: (§1)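 Each receptor–molecule pair is labelled responsive or non-responsive (inactive) according to whether the original authors judged the measured signal statistically different from baseline. The data were taken from the main text and supplementary material of published papers and checked for typos and inconsistencies. Assay methods differed by source, with transient luciferase assays in mammalian cell lines being common.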

[2] = system: T2, OR5BH L80I I85M
T2 sequence (whole entry): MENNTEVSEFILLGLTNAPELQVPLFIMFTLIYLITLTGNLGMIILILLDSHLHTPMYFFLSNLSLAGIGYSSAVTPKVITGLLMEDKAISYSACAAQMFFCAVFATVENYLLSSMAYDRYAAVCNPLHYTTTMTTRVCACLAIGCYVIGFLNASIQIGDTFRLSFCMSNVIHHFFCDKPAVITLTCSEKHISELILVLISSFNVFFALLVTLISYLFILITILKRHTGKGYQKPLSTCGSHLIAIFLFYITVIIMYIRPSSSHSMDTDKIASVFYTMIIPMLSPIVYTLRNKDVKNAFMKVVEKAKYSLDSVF
How it was run: as §1

[3] = system: T3, OR5BH L80I
T3 sequence (whole entry): T2 sequence (whole entry) with M85I
How it was run: as §1

[4] = target: T4, OR5C1 (Homo sapiens) (UniProt Q8NGR4)
T4 sequence (whole entry): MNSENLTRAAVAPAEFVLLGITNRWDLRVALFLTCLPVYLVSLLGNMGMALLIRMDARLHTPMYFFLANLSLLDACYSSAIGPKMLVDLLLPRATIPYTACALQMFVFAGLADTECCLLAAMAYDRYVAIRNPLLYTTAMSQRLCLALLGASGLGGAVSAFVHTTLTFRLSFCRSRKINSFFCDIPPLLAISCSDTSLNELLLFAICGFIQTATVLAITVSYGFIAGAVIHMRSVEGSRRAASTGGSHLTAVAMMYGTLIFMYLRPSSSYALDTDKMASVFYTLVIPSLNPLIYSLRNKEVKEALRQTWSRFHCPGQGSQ
How it was run: as §1

[5] = target: T5, OR5D13 (Homo sapiens) (UniProt Q8NGL4)
T5 sequence (whole entry): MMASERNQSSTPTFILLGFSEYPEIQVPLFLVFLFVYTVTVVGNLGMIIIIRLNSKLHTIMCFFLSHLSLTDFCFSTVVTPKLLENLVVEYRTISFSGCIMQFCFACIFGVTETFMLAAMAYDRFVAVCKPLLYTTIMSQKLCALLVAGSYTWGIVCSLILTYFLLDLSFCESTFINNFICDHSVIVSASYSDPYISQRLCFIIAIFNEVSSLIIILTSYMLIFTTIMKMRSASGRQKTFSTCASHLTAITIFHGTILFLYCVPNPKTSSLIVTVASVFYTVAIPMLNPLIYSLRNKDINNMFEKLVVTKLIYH
How it was run: as §1

[6] = target: T6, OR5D14 (Homo sapiens) (UniProt Q8NGL3)
T6 sequence (whole entry): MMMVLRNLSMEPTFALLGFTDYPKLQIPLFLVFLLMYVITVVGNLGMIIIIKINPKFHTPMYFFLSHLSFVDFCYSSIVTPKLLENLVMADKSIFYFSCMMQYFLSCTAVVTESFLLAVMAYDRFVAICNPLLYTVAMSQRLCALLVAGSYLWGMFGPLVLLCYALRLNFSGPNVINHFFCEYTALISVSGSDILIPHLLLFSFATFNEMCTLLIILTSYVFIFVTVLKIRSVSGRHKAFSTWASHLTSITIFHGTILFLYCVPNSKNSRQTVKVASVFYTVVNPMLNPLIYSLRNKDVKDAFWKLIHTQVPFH
How it was run: as §1

[7] = target: T7, OR5D16 (Homo sapiens) (UniProt Q8NGK9)
T7 sequence (whole entry): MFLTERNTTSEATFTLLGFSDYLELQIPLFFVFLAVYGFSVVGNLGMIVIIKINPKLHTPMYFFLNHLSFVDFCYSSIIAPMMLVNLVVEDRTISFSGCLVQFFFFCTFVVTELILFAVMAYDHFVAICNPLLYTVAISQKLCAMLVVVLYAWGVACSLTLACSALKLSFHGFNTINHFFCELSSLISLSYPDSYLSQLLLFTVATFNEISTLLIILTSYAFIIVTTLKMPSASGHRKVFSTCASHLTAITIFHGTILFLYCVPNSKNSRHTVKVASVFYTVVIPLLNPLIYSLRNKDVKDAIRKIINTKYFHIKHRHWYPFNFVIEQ
How it was run: as §1

[8] = target: T8, OR5D18 (Homo sapiens) (UniProt Q8NGL1)
T8 sequence (whole entry): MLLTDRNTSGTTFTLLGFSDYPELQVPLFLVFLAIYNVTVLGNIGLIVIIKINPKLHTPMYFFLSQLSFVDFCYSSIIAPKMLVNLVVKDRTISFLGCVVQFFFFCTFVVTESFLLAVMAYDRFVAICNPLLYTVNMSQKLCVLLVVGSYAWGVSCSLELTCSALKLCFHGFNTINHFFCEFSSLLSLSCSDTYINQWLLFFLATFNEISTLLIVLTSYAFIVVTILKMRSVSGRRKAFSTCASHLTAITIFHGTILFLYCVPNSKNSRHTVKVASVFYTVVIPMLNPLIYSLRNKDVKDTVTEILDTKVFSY
How it was run: as §1

[9] = system: T9, OR5DD C62Y
T9 sequence (whole entry): T5 sequence (whole entry) with C62Y
How it was run: as §1

[10] = system: T10, OR5DE S249A L290P
T10 sequence (whole entry): T6 sequence (whole entry) with S249A, L290P
How it was run: as §1

[11] = system: T11, OR5DG A156T
T11 sequence (whole entry): T7 sequence (whole entry) with A156T
How it was run: as §1

[12] = system: T12, OR5DI
T12 sequence (whole entry): T8 sequence (whole entry) with N136D
How it was run: as §1

[13] = target: T13, OR5F1 (Homo sapiens) (UniProt O95221)
T13 sequence (whole entry): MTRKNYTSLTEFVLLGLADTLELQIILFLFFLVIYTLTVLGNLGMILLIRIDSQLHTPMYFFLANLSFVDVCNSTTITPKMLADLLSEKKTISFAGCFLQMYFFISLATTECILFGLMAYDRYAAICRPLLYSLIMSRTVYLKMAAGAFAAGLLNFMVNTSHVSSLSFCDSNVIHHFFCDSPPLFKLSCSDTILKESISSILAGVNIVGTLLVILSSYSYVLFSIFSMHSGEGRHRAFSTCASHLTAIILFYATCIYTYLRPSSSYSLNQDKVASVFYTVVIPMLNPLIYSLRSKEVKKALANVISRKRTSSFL
How it was run: as §1

[14] = system: T14, OR5F1
T14 sequence (whole entry): T13 sequence (whole entry) with S294N
How it was run: as §1

[15] = target: T15, OR5H1 (Homo sapiens) (UniProt A6NKK0)
T15 sequence (whole entry): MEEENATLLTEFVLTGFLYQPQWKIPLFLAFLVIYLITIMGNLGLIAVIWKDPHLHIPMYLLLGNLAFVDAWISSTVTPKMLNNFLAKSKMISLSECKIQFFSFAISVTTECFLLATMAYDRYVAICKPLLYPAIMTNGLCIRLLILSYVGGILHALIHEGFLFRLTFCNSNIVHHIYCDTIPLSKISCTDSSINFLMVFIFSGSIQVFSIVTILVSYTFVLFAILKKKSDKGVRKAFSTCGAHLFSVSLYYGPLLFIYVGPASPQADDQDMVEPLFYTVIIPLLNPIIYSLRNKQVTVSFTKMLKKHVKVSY
How it was run: as §1

[16] = system: T16, OR5H1 F17L A30T H56Q
T16 sequence (whole entry): T15 sequence (whole entry) with F17L, A30T, H56Q
How it was run: as §1

[17] = system: T17, OR5H1 T181N
T17 sequence (whole entry): T15 sequence (whole entry) with T181N
How it was run: as §1

[18] = target: T18, OR5H14 (Homo sapiens) (UniProt A6NHG9)
T18 sequence (whole entry): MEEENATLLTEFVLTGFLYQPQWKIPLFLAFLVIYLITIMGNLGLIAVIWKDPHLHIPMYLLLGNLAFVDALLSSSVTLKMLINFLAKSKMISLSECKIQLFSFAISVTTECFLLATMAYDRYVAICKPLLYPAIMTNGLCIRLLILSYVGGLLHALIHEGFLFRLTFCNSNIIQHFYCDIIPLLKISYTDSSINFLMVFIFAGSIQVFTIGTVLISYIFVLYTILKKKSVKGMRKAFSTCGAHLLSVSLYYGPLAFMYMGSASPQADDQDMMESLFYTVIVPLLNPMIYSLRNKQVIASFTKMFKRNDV
How it was run: as §1

[19] = target: T19, OR5H15 (Homo sapiens) (UniProt A6NDH6)
T19 sequence (whole entry): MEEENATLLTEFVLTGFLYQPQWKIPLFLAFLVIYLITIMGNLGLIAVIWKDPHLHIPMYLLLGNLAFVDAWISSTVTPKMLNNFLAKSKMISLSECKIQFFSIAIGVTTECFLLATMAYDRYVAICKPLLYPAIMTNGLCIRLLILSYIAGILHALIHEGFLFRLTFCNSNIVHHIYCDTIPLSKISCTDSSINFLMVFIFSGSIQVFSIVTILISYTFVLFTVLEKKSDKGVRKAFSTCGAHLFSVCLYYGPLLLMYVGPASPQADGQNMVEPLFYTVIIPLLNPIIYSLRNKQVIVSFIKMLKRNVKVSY
How it was run: as §1

[20] = target: OR5G3 (Homo sapiens) (UniProt P0C626)
How it was run: as §1

Measured: odorant receptor agonist call;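 further: active if original authors judged signal statistically different from baseline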

OR5G3 (Homo sapiens), sequence (P0C626 whole entry): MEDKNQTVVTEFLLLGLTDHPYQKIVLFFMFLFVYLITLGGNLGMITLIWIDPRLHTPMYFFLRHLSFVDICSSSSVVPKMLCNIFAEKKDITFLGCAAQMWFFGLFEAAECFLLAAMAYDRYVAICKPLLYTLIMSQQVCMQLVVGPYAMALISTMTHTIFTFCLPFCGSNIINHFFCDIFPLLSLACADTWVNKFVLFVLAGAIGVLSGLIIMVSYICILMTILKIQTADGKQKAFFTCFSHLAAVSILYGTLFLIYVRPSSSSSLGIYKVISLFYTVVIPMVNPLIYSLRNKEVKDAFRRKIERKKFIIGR

CCC1OC(C)=C(O)C1=O (centres undefined)
not listed: [20]
inactive: all other assays above

CCCCC(S)C(C)CO (centres undefined)
inactive: [4] | [5] | [6] | [7] | [8] | [13] | [15] | [18] | [19]

CC(CO)CS (centres undefined)
inactive: [4] | [5] | [6] | [7] | [8] | [13] | [15] | [18] | [19]

CCCCCC(=O)C(C)C(C)=O (centres undefined)
inactive: [4] | [5] | [6] | [7] | [8] | [13] | [15] | [18] | [19]

CCCCCC(S)C(C)CO (centres undefined)
inactive: [4] | [5] | [6] | [7] | [8] | [13] | [15] | [18] | [19]

CC1=C(O)C(=O)OC1C (centres undefined)
not listed: [20]
inactive: all other assays above

CC1=NC(C)C(C)S1 (centres undefined)
not listed: [20]
inactive: all other assays above

Cc1cnc(C)c(C)n1
not listed: [20]
inactive: all other assays above

CCC(S)C(C)CO (centres undefined)
inactive: [4] | [5] | [6] | [7] | [8] | [13] | [15] | [18] | [19]

CC1CCCCCCCCCCCCC(=O)C1 (centres undefined)
inactive: [4] | [5] | [6] | [7] | [8] | [13] | [20] | [18] | [19]

CCCCCCC=CCCC=O
not listed: [17] | [20]
inactive: all other assays above

CCCC(S)CCOC(C)=O (centres undefined)
not listed: [20]
inactive: all other assays above

CCC1OC(=O)C(O)=C1C (centres undefined)
not listed: [20]
inactive: all other assays above

CC1=C(O)C(=O)C(C)O1 (centres undefined)
not listed: [20]
inactive: all other assays above

CC(=O)c1c(C)c([N+](=O)[O-])c(C(C)(C)C)c([N+](=O)[O-])c1C
inactive: [4] | [5] | [6] | [7] | [8] | [13] | [20] | [18] | [19]

— the M2OR odorant receptor database
